As a reminder, the IC50 is the concentration that gives 50% inhibition. In general, inhibition refers to the percentage by which the read-out fell short of the control. The term half-life denotes the time in which the quantity being followed falls by half. Low values mean fast loss, high ones slow loss.

SMILES strings stand for the structures. Active and inactive are the calls of the source. The calls are words filed in the database; no cut-off is given here. Some results are limits rather than exact numbers.

Data on 23 compounds can be found in ChEMBL document CHEMBL3739412, “Addressing cytotoxicity of 1,4-biphenyl amide derivatives: Discovery of new potent and selective 17β-hydroxysteroid dehydrogenase type 2 inhibitors” (Bioorg Med Chem Lett, 2016).

The target of data set [1] is T1, 17-beta-hydroxysteroid dehydrogenase type 1 (Homo sapiens, UniProt P14061).
T1 sequence (P14061 whole entry): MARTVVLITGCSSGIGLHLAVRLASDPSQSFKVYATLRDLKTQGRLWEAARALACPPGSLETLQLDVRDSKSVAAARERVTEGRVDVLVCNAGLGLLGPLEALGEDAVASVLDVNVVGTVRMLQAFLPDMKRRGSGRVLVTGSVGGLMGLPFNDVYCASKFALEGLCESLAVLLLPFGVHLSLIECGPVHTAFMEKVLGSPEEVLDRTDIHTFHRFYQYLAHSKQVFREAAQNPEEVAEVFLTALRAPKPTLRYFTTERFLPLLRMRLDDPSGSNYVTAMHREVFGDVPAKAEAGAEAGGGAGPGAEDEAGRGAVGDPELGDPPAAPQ
Put plainly: Inhibition of 17beta-HSD1 in human placental cytosolic fraction using E1/NADH as substrate/cofactor after 10 mins by HPLC analysis. The method in brief: (§1)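 Enzyme source is human placenta, cytosolic fraction. Substrate is estrone (E1) at 500 nM, with NADH as cofactor. Values are the mean of at least two determinations, with standard deviation below 20%.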

The species named for the next data set is Homo sapiens. Put plainly: Selectivity ratio of IC50 for 17beta-HSD1 in human placental cytosolic fraction to IC50 for 17beta-HSD2 in human placental microsomal fraction.
The target in data set [2] is T2, 17-beta-hydroxysteroid dehydrogenase type 2 (Homo sapiens, UniProt P37059).
T2 sequence (P37059 whole entry): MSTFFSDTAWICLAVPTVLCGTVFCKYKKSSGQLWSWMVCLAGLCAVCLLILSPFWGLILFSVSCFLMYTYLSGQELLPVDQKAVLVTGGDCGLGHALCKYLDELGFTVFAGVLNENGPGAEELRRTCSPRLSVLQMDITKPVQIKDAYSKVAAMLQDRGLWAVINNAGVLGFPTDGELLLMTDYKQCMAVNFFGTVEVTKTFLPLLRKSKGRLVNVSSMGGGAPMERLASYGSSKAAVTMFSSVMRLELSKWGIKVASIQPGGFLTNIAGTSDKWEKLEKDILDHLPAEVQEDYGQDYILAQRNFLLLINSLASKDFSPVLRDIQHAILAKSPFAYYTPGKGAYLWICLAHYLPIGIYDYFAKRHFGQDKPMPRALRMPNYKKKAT
Put plainly: Inhibition of 17beta-HSD2 in human placental microsomal fraction using E2/NAD+ as substrate/cofactor after 20 mins by HPLC analysis. Further details: species or system Placenta. The essentials: (§2)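 Enzyme source is human placenta, microsomal fraction. Substrate is estradiol (E2) at 500 nM, with NAD+ as cofactor. Values are the mean of at least two determinations, with standard deviation below 20%.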

Data set [3] in a line: Cytotoxicity against HEK293 cells assessed as cell viability after 66 hrs by MTT assay. The data set is classed as cell-based. To be noted: human, read-out: LD50. (Tetrazolium dyes change colour on reduction, which living cells bring about.)
Data set [4] deals with T3, 17-beta-hydroxysteroid dehydrogenase type 1 (Homo sapiens) (UniProt P14061).
T3 sequence (whole entry): T1 sequence (P14061 whole entry)
Put plainly: Inhibition of 17beta-HSD1 in human placental cytosolic fraction using E1/NADH as substrate/cofactor at 1 uM after 10 mins by HPLC analysis. The method in brief:
as §1

The target in data set [5] is T4, 17-beta-hydroxysteroid dehydrogenase type 2 (Homo sapiens) (UniProt P37059).
T4 sequence (whole entry): T2 sequence (P37059 whole entry)
Put plainly: Inhibition of 17beta-HSD2 in human placental microsomal fraction using E2/NAD+ as substrate/cofactor at 1 uM after 20 mins by HPLC analysis. To be noted: Placenta. The essentials: as §2

Data set [6] is described as follows: Cytotoxicity against HEK293 cells assessed as cell viability at 6.25 uM after 66 hrs by MTT assay. The data set is classed as cell-based. As to conditions: human, read-out: Activity.
Data set [7] can be described thus: Half life in human liver S9 fraction at 1 uM after 5 to 60 mins by LC-MS/MS analysis. Format: ADME, subcellular.

Regarding `COc1cccc(N(C)C(=O)C2CCC(c3ccc(Cl)cc3)CC2)c1` (stereo unspecified), the IC50 in data set [1] (read-out: IC50) came to 60.1 µM; in data set [2], 0.29 µM. In the data set filed under Homo sapiens, the Ratio IC50 is 209. The CC50 at 66 h in data set [3] was above 12.5 µM.

As to `Cc1ccc(N2CCN(C(=O)c3cccc(O)c3)CC2)cc1`, the inhibition entry in data set [4] and in data set [5] was “inactive” throughout.

With `COc1cccc(S(=O)(=O)N2CCN(c3cccc(C)c3)CC2)c1`, the inhibition result in data set [4] was “inactive”. The compound also displayed an inhibition in data set [5] of 16%.

Take `Cc1ccc(Oc2ccc(C(=O)N(C)c3cccc(C)c3)cc2)cc1`: the half-inhibitory concentration (IC50) in data set [1] (read-out: IC50) was determined as 26.3 µM; in data set [2], 0.16 µM. Further, the Ratio IC50 in the data set listed under Homo sapiens is 168. In addition, in data set [3], the CC50 at 66 h was 25 µM.

In the case of `Cc1cccc(N(C)C(=O)c2ccc(Oc3ccccc3)cc2)c1`, the IC50 result in data set [1] is “Not Active”. Further, in data set [4], the inhibition result was “inactive”. In addition, the inhibition in data set [5] is 59%.

Take `Cc1cccc(N(C)C(=O)c2ccc(Oc3ccccc3C)cc2)c1`: the IC50 result in data set [1] is on record as “Not Active”. Further, the inhibition entry in data set [4] was “inactive”. The compound also yielded an inhibition in data set [5] of 55%.

`O=S(=O)(c1cccc(O)c1)N1CCN(c2cccc(O)c2)CC1`: the inhibition result in data set [4] was “inactive”. The compound also showed an inhibition in data set [5] of 25%.

On to `COc1cccc(C(=O)N2CCN(c3ccc(C)cc3)CC2)c1`, for which, in data set [4], the inhibition entry was “inactive”. Further, the inhibition in data set [5] is 16%.

As to `COc1ccc(Oc2ccc(C(=O)N(C)c3cccc(OC)c3)cc2)cc1`, the IC50 in data set [1] (read-out: IC50) was 9.6 µM; in data set [2], 0.31 µM. For the same compound, in the data set listed under Homo sapiens, the Ratio IC50 worked out at 31. For the same compound, the CC50 at 66 h in data set [3] came out at 25 µM.

In the case of `O=C(c1cccc(O)c1)N1CCN(c2ccccc2)CC1`, the inhibition entry in data set [4] was “inactive”. This compound came in with an inhibition in data set [5] of 27%.

As for `Cc1cccc(N2CCN(C(=O)c3cccc(O)c3)CC2)c1`, the inhibition entry in data set [4] is “inactive”. In data set [5], the inhibition worked out at 16%.

In the case of `COc1cccc(C(=O)N2CCN(c3ccccc3)CC2)c1`, the inhibition entry in data set [4] is “inactive”. Moreover, the inhibition in data set [5] stood at 14%.

On to `CN(C(=O)c1ccc(Oc2ccc(O)cc2)cc1)c1cccc(O)c1`, for which the IC50 result in data set [1] is given as “Not Active”. Moreover, the inhibition result in data set [4] was “inactive”. The same compound yielded an inhibition in data set [5] of 43%.

Regarding `COc1cccc(C(=O)N2CCN(c3cccc(C)c3)CC2)c1`, the inhibition result in data set [4] and in data set [5] was “inactive” each time.

With `COc1cccc(N(C)C(=O)c2ccc(Oc3ccc([N+](=O)[O-])cc3)cc2)c1`, in data set [1], the IC50 result is given as “Not Active”. Further, the inhibition result in data set [4] was “inactive”. In data set [5], the inhibition is 43%.

For `COc1cccc(N(C)C(=O)c2ccc(-c3ccc(C)c(C)c3)cc2)c1`, the viability at 66 h, 6.25 µM in data set [6] is 34%. The Ratio IC50 in the data set listed under Homo sapiens turned out to be 44. In addition, the inhibition in data set [5] is 75%. The CC50 at 66 h in data set [3] is below 6.25 µM. Besides, the half-life at 1 µM in data set [7] is 1.78 h.

For the compound `O=S(=O)(c1cccc(O)c1)N1CCN(c2ccc(F)c(O)c2)CC1`, in data set [4], the inhibition result was “inactive”. In data set [5], the inhibition worked out at 48%.

Take `COc1cccc(C(=O)N2CCN(c3cccc(OC)c3)CC2)c1`: the inhibition entry in data set [4] and in data set [5] was “inactive” each time.

For the compound `COc1cccc(N2CCN(S(=O)(=O)c3cccc(OC)c3)CC2)c1`, the inhibition result in data set [4] and in data set [5] was “inactive” in each case.

`COc1cccc(S(=O)(=O)N2CCN(c3ccc(F)c(OC)c3)CC2)c1`: in data set [4], the inhibition entry is “inactive”. The compound further registered an inhibition in data set [5] of 15%.

On to `Cc1cccc(N2CCN(S(=O)(=O)c3cccc(O)c3)CC2)c1`, for which, in data set [4], the inhibition result was “inactive”. The compound further showed an inhibition in data set [5] of 27%.

As for `Cc1cccc(Oc2ccc(C(=O)N(C)c3cccc(C)c3)cc2)c1`, the results for the IC50 in data set [1] (read-out: IC50) and in data set [2] were 16.1 µM and 0.3 µM, respectively. The Ratio IC50 in the data set listed under Homo sapiens came out at 54. Moreover, in data set [3], the CC50 at 66 h turned out to be 25 µM.

Regarding `COc1cccc(N(C)C(=O)c2ccc(Oc3ccc(Cl)cc3)cc2)c1`, the inhibition in data set [4] was found to be 13%; in data set [5], 51%.
